Results from ChEMBL document CHEMBL3588808, “Koumine, Humantenine, and Yohimbane Alkaloids from Gelsemium elegans” (J Nat Prod, 2015).

Assays:
SMMC-7721 = assay: Cytotoxicity against human SMMC7721 cells by MTT assay; format: functional, cell-based
RAW264.7 = assay: Inhibition of nitric oxide production in LPS-activated mouse RAW264.7 cells; format: functional, cell-based
How it was run: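 LPS-activated RAW264.7 macrophages; compounds dissolved in DMSO and diluted in medium to a range of concentrations, top concentration 25 μM; NO production read as absorbance at 570 nm on a plate reader.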

MCF7 = assay: Cytotoxicity against human MCF7 cells by MTT assay; format: functional, cell-based
HL-60 = assay: Cytotoxicity against human HL60 cells by MTT assay; format: functional, cell-based
A549 = assay: Cytotoxicity against human A549 cells by MTT assay; format: functional, cell-based
[1] = Cytotoxicity against human BEAS2B cells by MTT assay; format: cell-based, BEAS-2B
SW480 = assay: Cytotoxicity against human SW480 cells by MTT assay; format: functional, cell-based
[2] = Homo sapiens, SMMC-7721, read-out: IC50
[3] = Mus musculus, RAW264.7, read-out: IC50
[4] = Homo sapiens, MCF7, read-out: IC50
[5] = Homo sapiens, HL-60, read-out: IC50
[6] = Homo sapiens, A549, read-out: IC50
[7] = Homo sapiens, BEAS-2B, read-out: IC50
[8] = Homo sapiens, SW480, read-out: IC50

COc1ccc2c(c1)N(OC)C(=O)[C@@]21C[C@@H]2NC=C(C=O)[C@@H]3C[C@H]1OC[C@H]23
IC50 (SMMC-7721; [2]): 7.3 µM
IC50 (RAW264.7; [3]): > 25 µM
IC50 (MCF7; [4]): > 10 µM
IC50 (HL-60; [5]): 8.5 µM
IC50 (A549; [6]): 9.3 µM
IC50 [1, 7]: > 10 µM
IC50 (SW480; [8]): > 10 µM

CC[C@@]1(O)CN[C@H]2C[C@@]3(C(=O)N(OC)c4ccccc43)[C@@H]3OC[C@H]2[C@H]1[C@@H]3O
IC50 (RAW264.7; [3]): > 25 µM

COc1ccc2c(c1)N(OC)C(=O)[C@@]21C[C@@H]2NC[C@](O)(C(C)O)[C@@H]3C[C@H]1OC[C@H]23 (some centres not stated)
IC50 (RAW264.7; [3]): > 25 µM

[O-][n+]1c2c3cc4c(cn3ccc-2c2ccccc21)CCCC4
IC50 (SMMC-7721; smmc-7721): ND(Insoluble)
IC50 (RAW264.7; raw264.7): ND(Insoluble)
IC50 (MCF7; mcf7): ND(Insoluble)
IC50 (HL-60; hl-60): ND(Insoluble)
IC50 (A549; a549): ND(Insoluble)
IC50 ([1]; beas-2b): ND(Insoluble)
IC50 (SW480; sw480): ND(Insoluble)

CCOC(=O)CCc1cc2c3[n-]c4ccccc4c3cc[n+]2cc1C(=O)O
IC50 (RAW264.7; [3]): > 25 µM

C=C[C@]12[C@@H]3C[C@@H]4OC[C@@H]3[C@@H](C[C@]13C4=Nc1ccccc13)N(C)[C@H]2O
IC50 (RAW264.7; [3]): > 25 µM

C=C[C@@]12C=N[C@H]3C[C@]14C(=Nc1ccccc14)[C@H]1C[C@@H]2[C@@H]3CO1
IC50 (SMMC-7721; [2]): 5.3 µM
IC50 (RAW264.7; [3]): > 25 µM
IC50 (MCF7; [4]): 9.3 µM
IC50 (HL-60; [5]): 4.6 µM
IC50 (A549; [6]): 4.9 µM
IC50 [1, 7]: 8.6 µM
IC50 (SW480; [8]): 7.3 µM

C=C[C@]12[C@@H]3C[C@@H]4OC[C@@H]3[C@@H](C[C@]13C4=Nc1ccccc13)N(C)[C@@H]2O
IC50 (RAW264.7; [3]): > 25 µM

C[C@H](O)[C@@]12C[N+](C)([O-])[C@@H]3C[C@]14C(=Nc1ccccc14)[C@H]1C[C@@H]2[C@@H]3CO1 (some centres not stated)
IC50 (RAW264.7; [3]): > 25 µM
